Data set [1] can be described thus: Fluorescence property of compound in MeOH assessed as excitation wavelength by UV-visible spectrophotometric method. It is filed as physicochemical. Put shortly:
(§1)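 Fluorescence excitation and emission spectra recorded on the compound at 1 μM in MeOH solution. Maxima of excitation and emission taken from these spectra.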

The nature of data set [2]: Fluorescence property of compound in EtOH assessed as excitation wavelength by UV-visible spectrophotometric method. The format is physicochemical.
For data set [3], the target named is T1, Retinoic acid receptor RXR-alpha (Homo sapiens) (UniProt P19793).
T1 sequence (whole entry): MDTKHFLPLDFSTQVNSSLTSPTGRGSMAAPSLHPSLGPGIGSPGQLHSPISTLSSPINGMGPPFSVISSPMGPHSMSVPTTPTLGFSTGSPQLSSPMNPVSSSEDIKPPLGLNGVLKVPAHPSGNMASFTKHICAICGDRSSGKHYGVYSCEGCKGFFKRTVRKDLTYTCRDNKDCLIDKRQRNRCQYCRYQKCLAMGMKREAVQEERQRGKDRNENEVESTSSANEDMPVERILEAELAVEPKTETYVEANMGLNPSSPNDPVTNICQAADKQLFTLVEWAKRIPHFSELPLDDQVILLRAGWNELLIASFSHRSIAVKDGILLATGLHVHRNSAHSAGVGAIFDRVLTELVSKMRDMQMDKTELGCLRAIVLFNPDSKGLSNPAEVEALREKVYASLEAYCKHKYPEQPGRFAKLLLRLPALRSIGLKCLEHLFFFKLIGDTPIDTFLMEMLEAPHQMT
Nature of the data set: Antagonist activity against human RXRalpha expressed in COS1 cells incubated for 18 hrs by SEAP reporter gene assay. As to conditions: COS-1, filed as antagonist. The format is cell-based. A general note: Reporter assays use an easily measured gene product as a stand-in for the process of interest.

The target in data set [4] is T2, Retinoic acid receptor RXR-alpha (Homo sapiens, UniProt P19793).
T2 sequence (P19793 whole entry): T1 sequence (whole entry)
Nature of the data set: Binding affinity to human RXRalpha-LBD (224 to 462 residues) expressed in Escherichia coli BL21(DE3) incubated for 2 hrs by fluorescence assay.

Data set [5] can be described thus: Fluorescence property of compound in EtOH assessed as quantum yield by UV-visible spectrophotometric method. It is filed as physicochemical.
Data set [6] can be described thus: Fluorescence property of compound in MeOH assessed as quantum yield by UV-visible spectrophotometric method. It is filed as physicochemical.
A short description of data set [7]: Fluorescence property of compound in MeOH assessed as emission wavelength by UV-visible spectrophotometric method. The format is physicochemical. In short, it runs like this: as §1
Data set [8] is described as follows: Fluorescence property of compound in EtOH assessed as molar extinction coefficient by UV-visible spectrophotometric method. It is filed as physicochemical.
A short description of data set [9]: Fluorescence property of compound in EtOH assessed as emission wavelength by UV-visible spectrophotometric method. It is filed as physicochemical.
The nature of data set [10]: Fluorescence property of compound in MeOH assessed as molar extinction coefficient by UV-visible spectrophotometric method. It is filed as physicochemical.
Data set [11] addresses T2, Retinoic acid receptor RXR-alpha. Nature of the data set: Binding affinity to human RXRalpha-LBD (224 to 462 residues) expressed in Escherichia coli BL21(DE3) incubated for 1 hr by fluorescence polarization assay. Background: In fluorescence polarisation assays a small probe gives low polarisation when free and higher when bound to something large.

Activity calls are given as the source filed them. The rule behind the calls is not given here.

A word on the Kd: it is the free concentration of one partner at which half of the binding sites on the other are occupied at equilibrium, for simple one-to-one binding. Higher therefore signals lower affinity.

For the compound `CC1(C)CCC(C)(C)c2cc(-n3c(C(F)(F)F)nc4cc(C(=O)O)ccc43)c(OCCOCCNc3ccc([N+](=O)[O-])c4nonc34)cc21`, the Activity was 464 nm in data set [1]; 461 nm in data set [2]; 0.237 in [5]; 0.224 in data set [6]; 530 nm in data set [7]; 8.4 10^3L/mol in data set [8]. Besides, the figures for the Activity in [9] and in data set [10] were 527 nm and 6.7 10^3L/mol, respectively. The outcome in data set [3] was Active. For the same compound, in [4], the Kd worked out at 629 nM.

As for `CC1=CC(C)=[N+]2C1=C(c1ccc(C(=O)NCCOCCOc3cc4c(cc3-n3c(C(F)(F)F)nc5cc(C(=O)O)ccc53)C(C)(C)CCC4(C)C)cc1)c1c(C)cc(C)n1[B-]2(F)F`, the Activity in data set [1] is on record as 499 nm; in data set [2] it was 499 nm; in data set [5], 0.471; in data set [6] it was 0.349; in data set [7], 508 nm; in [8], 2.8 10^4L/mol. In addition, the Activity in [9] is 509 nm; in data set [10] it was 2.8 10^4L/mol. Also, the outcome in data set [3] was Active. Moreover, the figures for the Kd in data set [4] and in data set [11] were 761 nM and 375 nM, respectively.
